Experimental data gathered from unrelated publications.
Each line is one published result; the experiments were not run side by side.

Compound | target or system | assay | system | conditions | quantity | value
COc1c(N2C[C@@H]3CCCN[C@@H]3C2)c(F)cc2c(=O)c(C(=O)O)cn(C3CC3)c12 | Mycobacteroides abscessus | microbial growth | ATCC19977 | – | MIC | 1 µM
Cc1sc2c(c1C)C(c1ccc(Cl)cc1)=N[C@@H](CC(=O)OC(C)(C)C)c1nnc(C)n1-2 | Jurkat | cell growth or viability, ATP luminescence | – | 72 h | IC50 | 1.01 µM
N.N.[Cl][Pt][Cl] | PLC | cell growth or viability, MTT | – | 72 h | IC50 | 8.21 µM
O=c1ccc2nc3ccc(O)cc3oc-2c1 | Pseudomonas aeruginosa | microbial growth | – | 24 h | MIC | > 32 µg/mL
Oc1c(Br)cc(Br)cc1-c1[nH]c(Br)c(Br)c1Br | Pseudomonas aeruginosa | microbial growth | ATCC27853 | – | MIC | 64 µM
COc1c(N2CC3CCCNC3C2)c(F)cc2c(=O)c(C(=O)OCc3cnc([N+](=O)[O-])s3)cn(C3CC3)c12 (centres unmarked) | Pseudomonas aeruginosa | microbial growth | ATCC27853 | – | MIC | 6 µM
Oc1c(Cl)cc(Cl)cc1-c1[nH]c(Cl)c(Cl)c1Cl | Pseudomonas aeruginosa | microbial growth | ATCC27853 | – | MIC | 64 µM
O=c1ccc2nc3ccc(OCc4ccc([N+](=O)[O-])o4)cc3oc-2c1 | Pseudomonas aeruginosa | microbial growth | – | 24 h | MIC | > 32 µg/mL
